Measured values from publication PMC3288683 (Bioconjugate Chemistry, 2012).

How the values were obtained:
SH-SY5Y cells [1] = experiment: Vybrant MTT Cell Proliferation Assay; assay type: cell-based, human; details: SH-SY5Y cells, 0.1, 0.5 and 1 μM, 12 h at 37°C, absorbance at 540 nm
Method in brief: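 SH-SY5Y cells, maintained in 1:1 DMEM:F12 with 10% FBS at 37°C under 5% CO2, seeded at 2 × 10^4 cells/well and grown overnight in phenol red-free DMEM:F12. Exposed to test compound (0.1, 0.5, 1 μM) for 12 h at 37°C, then to MTT 1 mg/mL for 4 h. Formazan dissolved in Me2SO; absorbance read at 540 nm against untreated control cells.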

CHO-K1 cells [2] = experiment: specificity of uptake by flow cytometry, negative control cells; assay type: cell-based, Chinese hamster; details: all concentrations (0.1, 0.2, 0.35, 0.5 μM), 6 h at 37°C
CHO-K1 cells [3] = experiment: comparative uptake study by confocal microscopy, negative control cells; assay type: cell-based, Chinese hamster
SH-SY5Y cells [4] = experiment: specificity of uptake by flow cytometry; assay type: cell-based, human; details: 0.1 μM, 6 h at 37°C, three replicate experiments
SH-SY5Y cells [5] = experiment: time course of agent uptake by confocal microscopy; assay type: cell-based, human; details: 0.1 μM, 37°C
SH-SY5Y cells [6] = experiment: live cell co-localization with RFP-labeled Rab5 in early endosomes; assay type: cell-based, human; details: 0.1 μM, 1 h at 37°C, intensities along the x-axis, Amira 5 software
SH-SY5Y cells [7] = experiment: comparative uptake study by confocal microscopy; assay type: cell-based, human; details: 0.1 μM, 4 h at 37°C, 3 fields per slide

Molecule	cellular toxicity (MTT cell viability) (SH-SY5Y cells [1])	specificity ratio (WT4879 vs WT4786 uptake) (CHO-K1 cells [2])	uptake in CHO-K1 cells relative to SH-SY5Y cells (CHO-K1 cells [3]; 0.1 μM, 4 h at 37°C, confocal microscopy, 3 fields per slide)	non-specific uptake in control cell-line CHO-K1 (CHO-K1 cells [3]; conclusion, in words)	uptake of WT4879 relative to WT4786 (ratio of specific over non-specific uptake) (SH-SY5Y cells [4])	time course of uptake intensity (SH-SY5Y cells [5]; 0-12 h, ImageJ, three regions of interest)	uptake at 0.25 and 0.5 h (SH-SY5Y cells [5]; data not shown)	uptake after 1 h (SH-SY5Y cells [5]; uniformly distributed in the cytoplasm)	overlap of AlexaFluor 488 intensity with RFP-labeled Rab5 intensity (SH-SY5Y cells [6])	uptake in SH-SY5Y cells relative to the specific WT4879 (SH-SY5Y cells [7])
Cc1cn(CC(=O)N(CCNC(=O)CN(CCNC(=O)CN(CCNC(=O)CN(CCNC(=O)CN(CCNC(=O)CN(CCNC(=O)CN(CCNC(=O)CN(CCNC(=O)CN(CCNC(=O)COCCOCCNC(=O)[C@H](CO)NC(=O)[C@H](Cc2ccccc2)N(C)C(=O)CNC(=O)[C@@H](C)NC(=O)[C@@H](N)Cc2ccc(O)cc2)C(=O)Cn2ccc(N)nc2=O)C(=O)Cn2cnc3c(N)ncnc32)C(=O)Cn2cc(C)c(=O)[nH]c2=O)C(=O)Cn2cnc3c(=O)[nH]c(N)nc32)C(=O)Cn2cnc3c(=O)[nH]c(N)nc32)C(=O)Cn2cc(C)c(=O)[nH]c2=O)C(=O)Cn2cnc3c(=O)[nH]c(N)nc32)C(=O)Cn2ccc(N)nc2=O)CC(=O)NCCN(CC(=O)NCCN(CC(=O)NCCN(CC(=O)NCCOCCOCC(=O)N[C@@H](CSC2CC(=O)N(CCCCCNC(=O)c3ccc(-c4c5ccc(=N)c(S(=O)(=O)O)c-5oc5c(S(=O)(=O)O)c(N)ccc45)c(C(=O)O)c3)C2=O)C(=O)O)C(=O)Cn2ccc(N)nc2=O)C(=O)Cn2cnc3c(N)ncnc32)C(=O)Cn2ccc(N)nc2=O)c(=O)[nH]c1=O (stereo partly drawn) [WT4879, Tyr-D-Ala-Gly-N-MePhe-Ser-AEEA-CAT GGT GCT CAC-AEEA-Cys-AlexaFluor488]	No cellular toxicity was observed	1 ± 0.3	~ 21%	minimal non-specific uptake	~ 5 fold	increased with time up to 4 h, leveling off thereafter	No significant uptake	taken up strongly	> 95%	–
Ala-D-Ala-Gly-N-MePhe-Ser-AEEA-CAT GGT GCT CAC-AEEA-Cys-AlexaFluor488 [WT4786]	–	–	–	–	–	–	–	–	–	~ 20%
